Results: ChEMBL document CHEMBL1153527, “Discovery of a novel series of quinolone and naphthyridine derivatives as potential topoisomerase I inhibitors by scaffold modification” (J Med Chem, 2009)

Experiments:
HeLa = assay: Cytotoxicity against p53-deficient human HeLa cells after 48 hrs by SRB assay; format: functional, cell-based
How it was run: (§1)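 Cell lines came from CCRC, Taiwan. Cells were seeded at about 5 × 10^3 per well and left overnight. They were then given serum-free medium containing 0-10 μM compound (0.08-10 μM serial dilutions) for 48 h at 37 °C. Cells were fixed with TCA (10% final), stained with SRB (0.4% final), and the dye was dissolved in 10 mM Tris with A515 read. IC50 was taken from a fitted log concentration-response curve.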

AGS = assay: Cytotoxicity against human AGS cells expressing wild type p53 after 48 hrs by SRB assay; format: functional, cell-based; how it was run: as §1
A549 = assay: Cytotoxicity against human A549 cells expressing wild type p53 after 48 hrs by SRB assay; format: functional, cell-based; settings: A549, 48 h; how it was run: as §1
PC-3 = assay: Cytotoxicity against p53-deficient human PC3 cells after 48 hrs by SRB assay; format: functional, cell-based; settings: PC-3, 48 h; how it was run: as §1
K562 = assay: Cytotoxicity against p53-deficient human K562 cells after 48 hrs by SRB assay; format: functional, cell-based; settings: K562, 48 h
[1] = Cytotoxicity against p53-deficient human Hep3B cells after 48 hrs by SRB assay; format: functional, cell-based, Hep 3B2; how it was run: as §1
KB = assay: Cytotoxicity against human KB cells after 48 hrs by MTT assay; format: functional, cell-based
Bel-7402 = assay: Cytotoxicity against human Bel7402 cells after 48 hrs by MTT assay; format: functional, cell-based; settings: Bel-7402, 48 h
A2780 = assay: Cytotoxicity against human A2780 cells after 48 hrs by MTT assay; format: functional, cell-based; settings: A2780, 48 h
[2] = Cytotoxicity against estrogen receptor-negative human […] cells expressing p53 mutant after 48 hrs by SRB assay; format: functional, cell-based; how it was run: as §1
THP-1 = assay: Cytotoxicity against human THP1 cells expressing p53 mutant after 48 hrs by SRB assay; format: functional, cell-based; settings: THP-1, 48 h
U-937 = assay: Cytotoxicity against human U937 cells expressing p53 mutant after 48 hrs by SRB assay; format: functional, cell-based; settings: U-937, 48 h
MCF7 = assay: Cytotoxicity against estrogen receptor-positive human MCF7 cells expressing wild type p53 after 48 hrs by SRB assay; format: functional, cell-based; settings: MCF7, 48 h; how it was run: as §1
HepG2 = assay: Cytotoxicity against human HepG2 cells expressing wild type p53 after 48 hrs by SRB assay; format: functional, cell-based; settings: HepG2, 48 h; how it was run: as §1
HT-29 = assay: Cytotoxicity against human HT-29 cells expressing p53 mutant after 48 hrs by SRB assay; format: functional, cell-based; settings: HT-29, 48 h; how it was run: as §1

Molecule `CCn1cc(-c2nc3ccc([N+](=O)[O-])cc3s2)c(=O)c2cc(F)c(N3CCNC(C)C3)c(F)c21` (configuration not stated) has a GI50 (HeLa) of 1.7 µM, an IC50 (HeLa) of 9.9 µM and a GI50 (AGS) of 3.3 µM. It also gave an IC50 (AGS) of 5.4 µM, a GI50 (A549) of 1.5 µM and an IC50 (A549) of 7 µM. The GI50 (PC-3) was 2.7 µM, the IC50 (PC-3) was 10 µM and the IC50 (K562) was greater than 10 µM. The GI50 [1] was 0.6 µM, the IC50 [1] was 1.4 µM and the IC50 (KB) was 4.7 µM. For the same molecule, the IC50 (Bel-7402) was 4.1 µM, the IC50 (A2780) was 3.3 µM and the GI50 [2] was 2.3 µM. It also gave an IC50 [2] of 7.4 µM, an IC50 (THP-1) greater than 10 µM and an IC50 (U-937) greater than 10 µM. For the same molecule, the GI50 (MCF7) was greater than 10 µM, the IC50 (MCF7) was greater than 10 µM and the GI50 (HepG2) was 0.9 µM. It also gave an IC50 (HepG2) of 3.6 µM, a GI50 (HT-29) of 1 µM and an IC50 (HT-29) of 5 µM.
`CCn1cc(-c2nc3ccc([N+](=O)[O-])cc3o2)c(=O)c2cc(F)c(N3CCNCC3)nc21` gave a GI50 (HeLa) greater than 10 µM, an IC50 (HeLa) greater than 10 µM and a GI50 (AGS) of 2.3 µM. The IC50 (AGS) was 4.4 µM, the GI50 (A549) was 2.1 µM and the IC50 (A549) was 7.3 µM. It also gave a GI50 (PC-3) of 5.8 µM, an IC50 (PC-3) of 9.8 µM and an IC50 (K562) greater than 10 µM. For the same molecule, the GI50 [1] was greater than 10 µM, the IC50 [1] was greater than 10 µM and the IC50 (KB) was 1.8 µM. For the same molecule, the IC50 (Bel-7402) was 3 µM, the GI50 [2] was greater than 10 µM and the IC50 [2] was greater than 10 µM. It also gave an IC50 (THP-1) greater than 10 µM, an IC50 (U-937) greater than 10 µM and a GI50 (MCF7) greater than 10 µM. The IC50 (MCF7) was greater than 10 µM, the GI50 (HepG2) was greater than 10 µM and the IC50 (HepG2) was greater than 10 µM. For the same molecule, the GI50 (HT-29) was greater than 10 µM and the IC50 (HT-29) was greater than 10 µM.
With `CCn1cc(-c2nc3ccc([N+](=O)[O-])cc3[nH]2)c(=O)c2cc(F)c(N3CCNCC3)cc21` the IC50 (KB) was 1.1 µM, the IC50 (Bel-7402) was 2.1 µM and the IC50 (A2780) was 1.6 µM.
Work on `CCn1cc(-c2nc3ccccc3s2)c(=O)c2cc(F)c(N3CCNCC3)cc21` yielded an IC50 (KB) of 28.7 µM, an IC50 (Bel-7402) of 24.3 µM and an IC50 (A2780) of 11.3 µM.
Work on `CCn1cc(-c2nc3ccc(Cl)cc3[nH]2)c(=O)c2cc(F)c(N3CCNCC3)cc21` yielded a GI50 (HeLa) of 1.2 µM, an IC50 (HeLa) of 4.2 µM and a GI50 (AGS) of 4.5 µM. For the same molecule, the IC50 (AGS) was 1 µM, the GI50 (A549) was 1 µM and the IC50 (A549) was 0.5 µM. It also gave a GI50 (PC-3) of 3.3 µM, an IC50 (PC-3) of 4.8 µM and an IC50 (K562) of 2.7 µM. For the same molecule, the GI50 [1] was 0.9 µM, the IC50 [1] was 2.3 µM and the IC50 (KB) was 1.6 µM. For the same molecule, the IC50 (Bel-7402) was 2.8 µM, the IC50 (A2780) was 4.9 µM and the GI50 [2] was 0.9 µM. For the same molecule, the IC50 [2] was 2.3 µM, the IC50 (THP-1) was 2.8 µM and the IC50 (U-937) was 4.2 µM. The GI50 (MCF7) was 4.2 µM, the IC50 (MCF7) was 4.5 µM and the GI50 (HepG2) was 1.8 µM. For the same molecule, the IC50 (HepG2) was 3.7 µM, the GI50 (HT-29) was 1.8 µM and the IC50 (HT-29) was 4.7 µM.
In the case of `CCn1cc(-c2nc3ccccc3o2)c(=O)c2cc(F)c(Cl)cc21`, the IC50 (KB) is reported as 10.2 µM, the IC50 (Bel-7402) is reported as 28.9 µM and the IC50 (A2780) is reported as 78.4 µM.
Work on `CCn1cc(-c2nc3ccccc3[nH]2)c(=O)c2cc(F)c(N3CCN(C)CC3)cc21` yielded an IC50 (KB) of 36.7 µM.
For `CCn1cc(-c2nc3ccc([N+](=O)[O-])cc3s2)c(=O)c2cc(F)c(N3CCNCC3)cc21`, the IC50 (KB) was 0.7 µM, the IC50 (Bel-7402) was 1.8 µM and the IC50 (A2780) was 0.7 µM.
`CCn1cc(-c2nc3ccccc3[nH]2)c(=O)c2cc(F)c(N3CCNCC3)cc21` showed a GI50 (HeLa) greater than 10 µM, an IC50 (HeLa) greater than 10 µM and a GI50 (AGS) of 9.5 µM. It also gave an IC50 (AGS) greater than 10 µM, a GI50 (A549) of 0.6 µM and an IC50 (A549) of 4.7 µM. It also gave a GI50 (PC-3) greater than 10 µM, an IC50 (PC-3) greater than 10 µM and an IC50 (K562) greater than 10 µM. For the same molecule, the GI50 [1] was greater than 10 µM, the IC50 [1] was greater than 10 µM and the IC50 (KB) was 10.5 µM. The IC50 (Bel-7402) was 27.4 µM, the IC50 (A2780) was 0.8 µM and the GI50 [2] was greater than 10 µM. It also gave an IC50 [2] greater than 10 µM, an IC50 (THP-1) greater than 10 µM and an IC50 (U-937) greater than 10 µM. The GI50 (MCF7) was greater than 10 µM, the IC50 (MCF7) was greater than 10 µM and the GI50 (HepG2) was greater than 10 µM. It also gave an IC50 (HepG2) greater than 10 µM, a GI50 (HT-29) greater than 10 µM and an IC50 (HT-29) greater than 10 µM.
`CCn1cc(-c2nc3ccccc3o2)c(=O)c2cc(F)c(N3CCNC(C)C3)c(F)c21` (configuration not stated) gave an IC50 (KB) of 18.9 µM, an IC50 (Bel-7402) of 5.7 µM and an IC50 (A2780) of 83.5 µM.
Molecule `CCn1cc(-c2nc3ccccc3o2)c(=O)c2cc(F)c(N3CCNCC3)nc21` has an IC50 (KB) of 11.7 µM, an IC50 (Bel-7402) of 16.8 µM and an IC50 (A2780) of 15.3 µM.
In the case of `CCn1cc(-c2nc3ccccc3o2)c(=O)c2cc(F)c(N3CCN(C)CC3)cc21`, the IC50 (KB) is reported as 87.4 µM, the IC50 (Bel-7402) is reported as 2 µM and the IC50 (A2780) is reported as 0.7 µM.
`CCn1cc(-c2nc3ccccc3s2)c(=O)c2cc(F)c(N3CCNCC3)nc21` gave an IC50 (KB) of 2.4 µM, an IC50 (Bel-7402) of 2.4 µM and an IC50 (A2780) of 2.7 µM.
For `CCn1cc(-c2nc3ccc([N+](=O)[O-])cc3o2)c(=O)c2cc(F)c(Cl)cc21`, the IC50 (KB) was 0.5 µM and the IC50 (Bel-7402) was 1.8 µM.
